Results as given in ChEMBL document CHEMBL4765343, “Design and synthesis of novel SCM-198 analogs as cardioprotective agents: Structure-activity relationship studies and biological evaluations” (Eur J Med Chem, 2020).
The source made the active and inactive calls. The calls are words filed in the database; no cut-off is given here.

Tests used:
[1] = AUCinfinity in Sprague-Dawley rat at 1 mg/kg, iv measured upto 24 hrs by LC-MS/MS analysis; format: ADME, organism-based; parameters: route intravenous, dose 1 mg/kg, time <=24; conditions: in vivo
How it was run: (§1)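 Male Sprague-Dawley rats, fasted, N = 3, given a single 1 mg/kg intravenous dose. Plasma separated by centrifugation and drug quantified by LC-MS/MS. Values reported as mean ± SD.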

H9c2 [2] = assay: Antiapoptotic activity in rat H9c2 cells assessed as reduction in H2O2-induced mitochondrial membrane potential loss at 1 uM preincubated for 4 hrs followed by H2O2 stimulation for 1 hr by JC1 staining based fluorescence microscopic analysis; format: functional, cell-based; conditions: time 5.0 hrs
How it was run: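 Pretreatment 4 h before 400 nM H2O2. Cells washed in cold PBS pH 7.4 and loaded with 0.5 μg/mL JC-1 for 40 min at 37 °C, washed, then viewed at once by fluorescence microscopy. Monomer read at ex 490/em 535 nm, aggregate at ex 525/em 600 nm. Ratio taken from three independent fields per group, mean ± SD.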

Mus musculus [3] = assay: (§2) Cardioprotective activity in C57BL/6J mouse model of LAD coronary artery ligation-induced acute myocardial infarction assessed as reduction in epimyocardium damage at 5 mg/kg, ip pretreated for 7 consecutive days followed by LAD coronary artery ligation after compound treatment for another 3 days by hematoxylin and eosin staining based assay; format: functional, organism-based; conditions: time 10.0 day
How it was run: (§3)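 Eight-week C57BL/6J mice received 5 mg/kg/day i.p. (saline vehicle) for 7 days before permanent LAD ligation, then 3 further days. Paraffin heart sections deparaffinised, stained with hematoxylin 10 min, differentiated in 0.1% HCl, counterstained with eosin 3-5 min, then examined by light microscopy.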

[4] = AUClast in Sprague-Dawley rat at 1 mg/kg, iv measured upto 24 hrs by LC-MS/MS analysis; format: ADME, organism-based; parameters: route intravenous, dose 1 mg/kg, time <=24; conditions: in vivo; how it was run: as §1
[5] = Apparent volume of distribution during terminal phase in Sprague-Dawley rat at 1 mg/kg, iv measured upto 24 hrs by LC-MS/MS analysis; format: ADME, organism-based; conditions: in vivo
[6] = AUClast in Sprague-Dawley rat at 10 mg/kg, po measured upto 24 hrs by LC-MS/MS analysis; format: ADME, organism-based; parameters: route oral, dose 10 mg/kg, time <=24; conditions: in vivo
How it was run: (§4)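 A single 10 mg/kg oral (i.g.) dose was given to male Sprague-Dawley rats, N = 3. Plasma was harvested by centrifugation and measured by LC-MS/MS. Values reported as mean ± SD.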

[7] = Toxicity in C57BL/6J mouse assessed as diarrhea at 5 mg/kg, ip administered for 7 consecutive days; format: organism-based; conditions: in vivo, 168 h, time 7 day
[8] = Apparent volume of distribution during terminal phase in Sprague-Dawley rat at 10 mg/kg, po measured upto 24 hrs by LC-MS/MS analysis; format: ADME, organism-based; conditions: in vivo, read-out: Vz/F
Mus musculus [9] = assay: as §2, with “cardiomyocytes” for “epimyocardium”; format: functional, organism-based; conditions: time 10.0 day; how it was run: as §3
[10] = Cmax in Sprague-Dawley rat at 10 mg/kg, po measured upto 24 hrs by LC-MS/MS analysis; format: ADME, organism-based; parameters: route oral, dose 10 mg/kg, time <=24; conditions: in vivo
H9c2 [11] = assay: Antiapoptotic activity in rat H9c2 cells assessed as reduction in H2O2-induced caspase-3 activation at 1 uM preincubated for 4 hrs followed by H2O2 stimulation for 1 hr by Western blotting analysis; format: functional, cell-based; conditions: time 5.0 hrs
How it was run: (§5)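 Serum-starved (12 h) H9c2 cells were pretreated 4 h, then exposed to 500 nM H2O2 in DMEM for 1 h. Lysis on ice with protease/phosphatase inhibitors, then 13,000 g at 4 °C for 15 min. 20 μg protein run on 8-12% SDS-PAGE and blotted to PVDF. Probed overnight at 4 °C for caspase-3, pro-caspase-3, Bcl-2 and GAPDH, with chemiluminescent detection.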

Mus musculus [12] = assay: as §2, with “myocardial infarct size” for “epimyocardium damage”, “TTC” for “hematoxylin and eosin”; format: functional, organism-based; conditions: time 10.0 day
How it was run: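 Male/female not stated; 8-week C57BL/6J mice given daily ip doses in saline vehicle for 7 d, then permanent LAD ligation, with dosing continued 3 more days to sacrifice. Under isoflurane, hearts perfused with saline plus 40 mM KCl, cut into 4-5 transverse slices, stained with 1% TTC pH 7.4 at 37 °C for 20 min, formalin-fixed; infarct area by planimetry as % of LV area; N = 6-7 per group.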

[13] = Half life in Sprague-Dawley rat at 10 mg/kg, po measured upto 24 hrs by LC-MS/MS analysis; format: ADME, organism-based; conditions: in vivo
H9c2 [14] = assay: Antioxidant activity in rat H9c2 cells assessed as protection against H2O2-induced hypoxic injury by measuring cell viability preincubated for 4 hrs followed by H2O2 stimulation for 1 hr by MTT assay relative to control; format: functional; conditions: time 5 hrs, read-out: ED50 (the source's name)
How it was run: (§6)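 ED50 taken from log dose against % viability. Viability also reported at the EC50 concentration. Means ± SEM from three independent experiments.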

H9c2 [15] = assay: Antioxidant activity in rat H9c2 cells assessed as protection against H2O2-induced hypoxic injury by measuring cell viability at ED50 concentration preincubated for 4 hrs followed by H2O2 stimulation for 1 hr by MTT assay relative to control; format: functional; conditions: time 5 hrs; how it was run: as §6
H9c2 [16] = assay: Cytoprotective activity against H2O2-induced injury in rat H9c2 cells assessed as reduction in LDH release at 1 uM preincubated for 4 hrs followed by H2O2 stimulation for 1 hr by LDH assay; format: functional, cell-based; conditions: time 5.0 hrs
How it was run: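 Cells at 5 × 10^4 per well in triplicate, 18 h, then 4 h compound and 1 h H2O2. Model wells had H2O2 without compound; controls had DMSO. 50 μL medium mixed with 2X LDH assay buffer, kept in the dark at 22-25 °C for 10-30 min, read at 490-520 nm. Activity blank-subtracted, normalised to BCA protein of the lysed cells, and expressed relative to model wells.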

H9c2 [17] = assay: Anti-oxidative effect in rat H9c2 cells assessed as reduction in H2O2-induced MnSOD activity at 10 uM preincubated for 4 hrs followed by H2O2 stimulation for 1 hr by WST-8 assay; format: functional, cell-based; conditions: time 5.0 hrs
How it was run: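 H9c2 cells (ATCC) grown in high-glucose DMEM with 10% FBS at 37 °C, 5% CO2, used at 80-90% confluence and serum-starved 12 h. Compound given 4 h, then medium replaced by DMEM with 500 nM H2O2 for 1 h. Lysate spun 15,000g for 15 min. Cu/Zn SOD blocked with 1 mmol/L KCN, MnSOD read by WST-8 kit, expressed as U/mg protein.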

[18] = Half life in Sprague-Dawley rat at 1 mg/kg, iv measured upto 24 hrs by LC-MS/MS analysis; format: ADME, organism-based; conditions: in vivo
H9c2 [19] = assay: Antioxidant activity in rat H9c2 cells assessed as protection against H2O2-induced hypoxic injury by measuring cell viability at 1 uM preincubated for 4 hrs followed by H2O2 stimulation for 1 hr by MTT assay relative to control; format: functional
How it was run: (§7)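 H9c2 cells at 1 × 10^5 cells/mL, 100 μL per well in triplicate, left 18 h. Compound diluted in DMSO; DMSO alone as negative control. 4 h pretreatment, then 400 nM H2O2 for 1 h. Medium removed and MTT added for 2-4 h, formazan dissolved in DMSO, absorbance at 570 nm. Medium-only wells gave the blank.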

[20] = AUCinfinity in Sprague-Dawley rat at 10 mg/kg, po measured upto 24 hrs by LC-MS/MS analysis; format: ADME, organism-based; parameters: route oral, dose 10 mg/kg, time <=24; conditions: in vivo; how it was run: as §4
[21] = Toxicity in C57BL/6J mouse assessed as loss of body weight at 5 mg/kg, ip administered for 7 consecutive days; format: organism-based; conditions: in vivo, 168 h, time 7 day
[22] = Oral bioavailability in Sprague-Dawley rat at 10 mg/kg measured upto 24 hrs by LC-MS/MS analysis; format: ADME, organism-based; conditions: in vivo
[23] = Apparent clearance in Sprague-Dawley rat at 10 mg/kg, po measured upto 24 hrs by LC-MS/MS analysis; format: ADME, organism-based; conditions: in vivo
[24] = Cmax in Sprague-Dawley rat at 1 mg/kg, iv measured upto 24 hrs by LC-MS/MS analysis; format: ADME, organism-based; parameters: route intravenous, dose 1 mg/kg, time <=24; conditions: in vivo
H9c2 [25] = assay: Antiapoptotic activity in rat H9c2 cells assessed as restoration of H2O2-induced bcl-2 downregulation at 1 uM preincubated for 4 hrs followed by H2O2 stimulation for 1 hr by Western blotting analysis; format: functional, cell-based; conditions: time 5.0 hrs; how it was run: as §5
H9c2 [26] = assay: Antioxidant activity in rat H9c2 cells assessed as protection against H2O2-induced hypoxic injury by measuring cell viability at 10 uM preincubated for 4 hrs followed by H2O2 stimulation for 1 hr by MTT assay relative to control; format: functional; how it was run: as §7
Mus musculus [27] = assay: as §2, with “apoptosis of cardiomyocytes” for “epimyocardium damage”, “TUNEL” for “hematoxylin and eosin”; format: functional, organism-based; conditions: time 10.0 day
How it was run: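 C57BL/6J mice, 8 weeks old, given compound i.p. in saline vehicle daily for 7 days, then permanent LAD ligation with body temperature held at 37 °C. Dosing continued 3 more days until sacrifice. Sections treated with proteinase K, then TdT reaction 30 min at 37 °C and DAPI counterstain. TUNEL-positive nuclei in border area counted as % of DAPI nuclei, N = 4 per group.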

COc1cccc(C(=O)OCCCCNC(=N)N)c1OC
AUC(0-inf) [1]: 895 ng·h/mL
Activity (H9c2 [2]): Active
Activity (Mus musculus [3]): Active
AUC(0-t) at 24 h [4]: 882 ng·h/mL
Vz/F [5]: 3.766 L/kg
AUC(0-t) at 24 h [6]: 1630 ng·h/mL
Activity [7]: Non-Toxic
Vd/F [8]: 43.7 L/kg
Activity (Mus musculus [9]): Active
Cmax [10]: 621 ng/mL
Activity (H9c2 [11]): Active
Activity (Mus musculus [12]): Active
half-life [13]: 4.87 h
EC50 (H9c2 [14]): 142 nM
Activity (H9c2 [15]): 62.8%
Activity (H9c2 [16]): Active
Activity (H9c2 [17]): Active
half-life [18]: 1.63 h
Activity (H9c2 [19]): 69.3%
AUC(0-inf) [20]: 1680 ng·h/mL
Activity [21]: Non-Toxic
bioavailability [22]: 18.5%
CL/F [23]: 92.9 mL/min/kg
Cmax [24]: 764 ng/mL
Activity (H9c2 [25]): Active
Activity (H9c2 [26]): 65.3%
Activity (Mus musculus [27]): Active

COc1cc(C(=O)OCCCCN)cc(OC)c1O
Activity (H9c2 [19]): 56.3%
Activity (H9c2 [26]): 56.2%

CCN(CC)CCOC(=O)c1cc(OC)c(O)c(OC)c1
EC50 (H9c2 [14]): 207 nM
Activity (H9c2 [15]): 51.7%
Activity (H9c2 [19]): 61.1%
Activity (H9c2 [26]): 66.8%

N=C(N)NCCCCOC(=O)C12CC3CC(CC(C3)C1)C2
Activity (H9c2 [19]): 58.2%
Activity (H9c2 [26]): 56.8%

CC(=O)Oc1ccccc1C(=O)OCCCCNC(=N)N
Activity (H9c2 [19]): 57.8%
Activity (H9c2 [26]): 58.3%

N=C(N)NCCCCOC(=O)C1CCCCC1
Activity (H9c2 [19]): 52.4%
Activity (H9c2 [26]): 58.8%

CC(=O)Oc1cccc(C(=O)OCCCCNC(=N)N)c1
Activity (H9c2 [19]): 59.7%
Activity (H9c2 [26]): 62.8%

COc1ccc(C(=O)OCCCCNC(=N)N)c(OC)c1OC
Activity (H9c2 [19]): 49.2%
Activity (H9c2 [26]): 57.8%

COc1cc(C(=O)OCCNC(=N)N)cc(OC)c1O
Activity (H9c2 [19]): 53.6%
Activity (H9c2 [26]): 61.9%

N=C(N)NCCCCOC(=O)c1ccco1
Activity (H9c2 [19]): 51.1%
Activity (H9c2 [26]): 53.2%

N=C(N)NCCCCOC(=O)c1ccncc1
Activity (H9c2 [19]): 54%
Activity (H9c2 [26]): 53.2%

COc1cc(C(=O)OCC2CCN(C(=N)N)CC2)cc(OC)c1O
Activity (H9c2 [19]): 56.2%
Activity (H9c2 [26]): 61%

COc1cc(C(=O)OC(C)CNC(=N)N)cc(OC)c1O (stereo not drawn)
Activity (H9c2 [19]): 52.2%
Activity (H9c2 [26]): 54.2%

N=C(N)NCCCCOC(=O)c1ccc2[nH]ccc2c1
Activity (H9c2 [19]): 51.8%
Activity (H9c2 [26]): 58.9%

COc1cc(C(=O)OCCCCNC(=N)N)cc(OC)c1OC(C)=O
Activity (H9c2 [19]): 52.3%
Activity (H9c2 [26]): 55.2%

COc1cc(C(=O)OCCCCNC(=N)N)cc(OC)c1OC
Activity (H9c2 [19]): 54.1%
Activity (H9c2 [26]): 53.3%

N=C(N)NCCCCOC(=O)c1ccc(C(F)(F)F)cc1
Activity (H9c2 [19]): 54.2%
Activity (H9c2 [26]): 51.7%

N=C(N)NCCCCOC(=O)c1ccc([N+](=O)[O-])cc1
Activity (H9c2 [19]): 67.7%
Activity (H9c2 [26]): 59.6%
